Reference: ChEMBL document CHEMBL1145491, “Artemisinins inhibit Trypanosoma cruzi and Trypanosoma brucei rhodesiense in vitro growth” (Antimicrob Agents Chemother, 2007)
pIC50: −log10 of the molar value.

Tests used:
[1] = system: Trypanosoma brucei rhodesiense; assay: Growth inhibition of Trypanosoma brucei rhodesiense trypomastigotes after 72 hrs by Alamar blue assay; format: functional, organism-based
Trypanosoma cruzi [2] = assay: Growth inhibition of Trypanosoma cruzi epimastigotes after 72 hrs by Alamar blue assay; format: functional, organism-based
Leishmania donovani [3] = assay: Growth inhibition of Leishmania donovani promastigotes after 72 hrs by Alamar blue assay; format: functional, organism-based
In short: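 Parasites exposed to drug for 72 h; growth read as optical density at 600 nm against drug-free control cultures. Six drug concentrations per run, 2–5 independent runs; mean inhibition plotted against concentration, IC50 and IC90 by linear regression, reported in micromolar with standard errors of the means.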

Leishmania donovani [4] = assay: Antiparasitic activity against Leishmania donovani in hamster assessed as reduction of liver parasite burden at 25 mg/kg, po; format: functional; set-up: scale not given: the % may be the effect or the level left
Leishmania donovani [5] = assay: Antiparasitic activity against Leishmania donovani in hamster assessed as reduction of liver parasite burden at 50 mg/kg, po; format: functional; set-up: scale not given: the % may be the effect or the level left
Leishmania donovani [6] = assay: Antiparasitic activity against Leishmania donovani in hamster assessed as reduction of spleen parasite burden at 50 mg/kg, po; format: functional; set-up: scale not given: the % may be the effect or the level left
Leishmania donovani [7] = assay: Antiparasitic activity against Leishmania donovani in hamster assessed as reduction of spleen parasite burden at 25 mg/kg, po; format: functional; set-up: scale not given: the % may be the effect or the level left
Leishmania major [8] = assay: Antiparasitic activity against Leishmania major amastigotes in macrophage assessed as parasite killing at 3 to 30 uM; format: functional
Trypanosoma cruzi [9] = assay: Inhibition of ATPase in Trypanosoma cruzi at 1 uM in presence of calcium; set-up: scale not given: the % may be the effect or the level left
In short: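 T. cruzi membranes were isolated by a protocol adapted from Leishmania. It was started with 2 mM ATP, and released inorganic phosphate was measured colorimetrically.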

Leishmania infantum = assay: Antiparasitic activity against Leishmania infantum promastigotes assessed as parasite killing at 1.4 to 382.9 uM; format: functional
[10] = Growth inhibition of human U937 cells at 3 mM; format: cell-based, U-937
Leishmania major [11] = assay: Antiparasitic activity against Leishmania major promastigotes assessed as parasite killing at 750 nM; format: functional

## C[C@@H]1O[C@@H](O[C@H]2C[C@@H](O)[C@]3(CO)[C@H]4[C@H](O)C[C@]5(C)[C@@H](C6=CC(=O)OC6)CC[C@]5(O)[C@@H]4CC[C@]3(O)C2)[C@H](O)[C@H](O)[C@H]1O [OUABAIN]
[1]
  pIC50: < 3.35
  IC90: 1180 µM
Trypanosoma cruzi [2]
  pIC50: < 3.35
  IC90: 953 µM
Leishmania donovani [3]
  pIC50: < 3.35

## C[C@H]1[C@H](N2CCS(=O)(=O)CC2)O[C@@H]2O[C@@]3(C)CC[C@H]4[C@H](C)CC[C@@H]1[C@@]24OO3 [ARTEMIFONE]
[1]
  pIC50: 4.65
  IC90: 44.8 µM
Trypanosoma cruzi [2]
  pIC50: 4.63
  IC90: 50.5 µM
Leishmania donovani [3]
  pIC50: 4.89

## C[C@H]1[C@@H](O)O[C@@H]2O[C@@]3(C)CC[C@H]4[C@H](C)CC[C@@H]1[C@@]24OO3 [ARTENIMOL]
Leishmania donovani [4]
  Activity: 75%
Leishmania donovani [5]
  Activity: 75%
Leishmania donovani [6]
  Activity: 75%
[1]
  pIC50: 4.61
  IC90: 49.6 µM
Leishmania donovani [7]
  Activity: 75%
Trypanosoma cruzi [2]
  pIC50: 4.89
  IC90: 49.2 µM

## C[C@@H]1CC[C@H]2[C@@H](C)C(=O)O[C@@H]3O[C@@]4(C)CC[C@@H]1[C@]32OO4 [ARTEMISININ]
Leishmania major [8]
  Activity: 50%
Trypanosoma cruzi [9]
  Activity: 24.9%
Leishmania infantum
  Activity: 50%
[1]
  pIC50: 4.69
  IC90: 49.1 µM
Trypanosoma cruzi [2]
  pIC50: 4.87
  IC90: 46.5 µM
[10]
  inhibition at 3000 µM: < 5%
Leishmania donovani [3]
  pIC50: 4.51
Leishmania major [11]
  Activity: 50%

## C[C@@H]1[C@H](O)[C@@H](C)/C=C/C=C/C=C/C=C/C=C/C=C/C=C/[C@H](O[C@@H]2O[C@H](C)[C@@H](O)[C@H](N)[C@@H]2O)C[C@@H]2O[C@](O)(C[C@@H](O)C[C@@H](O)[C@H](O)CC[C@@H](O)C[C@@H](O)CC(=O)O[C@H]1C)C[C@H](O)[C@H]2C(=O)O [AMPHOTERICIN B]
[1]
  pIC50: 5.55
  IC90: 11.9 µM
Trypanosoma cruzi [2]
  pIC50: 5.19
  IC90: 19.6 µM
Leishmania donovani [3]
  pIC50: 5.55

## N=C(N)c1ccc(OCCCCCOc2ccc(C(=N)N)cc2)cc1 [PENTAMIDINE]
[1]
  pIC50: 5.92
  IC90: 3.7 µM
Trypanosoma cruzi [2]
  pIC50: 5.96
  IC90: 4.4 µM
Leishmania donovani [3]
  pIC50: 6.00

## C/C=C(/C)C(=O)O[C@H]1C(C)=C2[C@H]([C@@H]1OC(=O)CCCCCCC)[C@@](C)(OC(C)=O)C[C@H](OC(=O)CCC)[C@@]1(O)[C@H]2OC(=O)[C@@]1(C)O [THAPSIGARGIN]
Trypanosoma cruzi [9]
  Activity: 25.8%
[1]
  pIC50: 4.52
  IC90: 71.9 µM
Trypanosoma cruzi [2]
  pIC50: 4.47
  IC90: 78.1 µM
Leishmania donovani [3]
  pIC50: 4.55

## COc1ccc2[nH]c([S+]([O-])Cc3ncc(C)c(OC)c3C)nc2c1 (centres undefined) [OMEPRAZOLE]
[1]
  pIC50: 3.75
  IC90: 509 µM
Trypanosoma cruzi [2]
  pIC50: 3.75
  IC90: 526 µM
Leishmania donovani [3]
  pIC50: 3.47
